# Assay results taken from article PMC8994735 (Targeted Oncology, 2021).
# Where two headings read alike, the source gives them in different places.
# System: East Asian patients with advanced nonhematologic malignancies
# Format: in vivo, human
# Outline: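 AEs were graded by NCI CTCAE v4.03 in all patients receiving ≥ 1 oral dose, given once daily or once weekly in 28-day cycles for up to 12 months. Follow-up lasted 30 days after the last dose. Entry required ECOG 0–1, fasting glucose ≤ 130 mg/dL and triglycerides ≤ 300 mg/dL. Summaries were descriptive.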
# [1] = QD dose escalation 2 mg (n = 3)
# [2] = QD dose escalation 3 mg (n = 6)
# [3] = QD dose escalation 4 mg (n = 7)
# [4] = QD dose escalation + expansion 3 mg (n = 12)
compound,measurement,setting,value
CC(C)n1nc(-c2ccc3oc(N)nc3c2)c2c(N)ncnc21 [sapanisertib],Tolerability,"East Asian patients, QD and QW",generally well-tolerated
same,AE decreased appetite,QD arm,50%
same,AE nausea,QD arm,50%
same,Treatment-related AE decreased appetite,QD arm,45%
same,Treatment-related AE nausea,QD arm,50%
same,Discontinued treatment due to AEs,"QD arm (myocardial infarction, diarrhea and gastrointestinal inflammation, rash maculo-papular)",three
same,AEs resulting in discontinuation,[1],1 (33) n (%)
same,AEs resulting in dose interruption,[1],1 (33) n (%)
same,AEs resulting in dose reduction,[1],0 n (%)
same,Any AE,[1],3 (100) n (%)
same,Any grade ≥ 3 AE,[1],1 (33) n (%)
same,On-study deaths,[1],0 n (%)
same,SAEs,[1],0 n (%)
same,Treatment-related AE,[1],3 (100) n (%)
same,Treatment-related SAEs,[1],0 n (%)
same,Treatment-related grade ≥ 3 AE,[1],1 (33) n (%)
same,AEs resulting in discontinuation,[2],0 n (%)
same,AEs resulting in dose interruption,[2],5 (83) n (%)
same,AEs resulting in dose reduction,[2],0 n (%)
same,Any AE,[2],6 (100) n (%)
same,Any grade ≥ 3 AE,[2],2 (33) n (%)
same,On-study deaths,[2],0 n (%)
same,SAEs,[2],2 (33) n (%)
same,Treatment-related AE,[2],6 (100) n (%)
same,Treatment-related SAEs,[2],0 n (%)
same,Treatment-related grade ≥ 3 AE,[2],0 n (%)
same,AEs resulting in discontinuation,[3],2 (29) n (%)
same,AEs resulting in dose interruption,[3],6 (86) n (%)
same,AEs resulting in dose reduction,[3],3 (43) n (%)
same,Any AE,[3],7 (100) n (%)
same,Any grade ≥ 3 AE,[3],6 (86) n (%)
same,On-study deaths,[3],0 n (%)
same,SAEs,[3],3 (43) n (%)
same,Treatment-related AE,[3],7 (100) n (%)
same,Treatment-related SAEs,[3],2 (29) n (%)
same,Treatment-related grade ≥ 3 AE,[3],6 (86) n (%)
same,AEs resulting in discontinuation,[4],0 n (%)
same,AEs resulting in dose interruption,[4],8 (67) n (%)
same,AEs resulting in dose reduction,[4],1 (8) n (%)
same,Any AE,[4],12 (100) n (%)
same,Any grade ≥ 3 AE,[4],7 (58) n (%)
same,On-study deaths,[4],0 n (%)
same,SAEs,[4],3 (25) n (%)
same,Treatment-related AE,[4],12 (100) n (%)
same,Treatment-related SAEs,[4],0 n (%)
same,Treatment-related grade ≥ 3 AE,[4],3 (25) n (%)
same,AEs resulting in discontinuation,QD dose expansion 3 mg (n = 6),0 n (%)
same,AEs resulting in dose interruption,QD dose expansion 3 mg (n = 6),3 (50) n (%)
same,AEs resulting in dose reduction,QD dose expansion 3 mg (n = 6),1 (17) n (%)
same,Any AE,QD dose expansion 3 mg (n = 6),6 (100) n (%)
same,Any grade ≥ 3 AE,QD dose expansion 3 mg (n = 6),5 (83) n (%)
same,On-study deaths,QD dose expansion 3 mg (n = 6),0 n (%)
same,SAEs,QD dose expansion 3 mg (n = 6),1 (17) n (%)
same,Treatment-related AE,QD dose expansion 3 mg (n = 6),6 (100) n (%)
same,Treatment-related SAEs,QD dose expansion 3 mg (n = 6),0 n (%)
same,Treatment-related grade ≥ 3 AE,QD dose expansion 3 mg (n = 6),3 (50) n (%)
same,AE by preferred term: Abdominal pain,QD dosing n = 22,3 (14) n (%)
same,AE by preferred term: Alanine aminotransferase increased,QD dosing n = 22,4 (18) n (%)
same,AE by preferred term: Anemia,QD dosing n = 22,5 (23) n (%)
same,AE by preferred term: Aspartate aminotransferase increased,QD dosing n = 22,6 (27) n (%)
same,AE by preferred term: Constipation,QD dosing n = 22,4 (18) n (%)
same,AE by preferred term: Decreased appetite,QD dosing n = 22,11 (50) n (%)
same,AE by preferred term: Diarrhea,QD dosing n = 22,2 (9) n (%)
same,AE by preferred term: Erythema,QD dosing n = 22,2 (9) n (%)
same,AE by preferred term: Erythema multiforme,QD dosing n = 22,2 (9) n (%)
same,AE by preferred term: Fatigue,QD dosing n = 22,7 (32) n (%)
same,AE by preferred term: Gamma-glutamyltransferase increased,QD dosing n = 22,2 (9) n (%)
same,AE by preferred term: Gastrointestinal inflammation,QD dosing n = 22,2 (9) n (%)
same,AE by preferred term: Headache,QD dosing n = 22,2 (9) n (%)
same,AE by preferred term: Hyperglycemia,QD dosing n = 22,9 (41) n (%)
same,AE by preferred term: Hypokalemia,QD dosing n = 22,3 (14) n (%)
same,AE by preferred term: Lymphocyte count decreased,QD dosing n = 22,4 (18) n (%)
same,AE by preferred term: Nausea,QD dosing n = 22,11 (50) n (%)
same,AE by preferred term: Neutrophil count decreased,QD dosing n = 22,2 (9) n (%)
same,AE by preferred term: Platelet count decreased,QD dosing n = 22,6 (27) n (%)
same,AE by preferred term: Pruritus,QD dosing n = 22,2 (9) n (%)
same,AE by preferred term: Pyrexia,QD dosing n = 22,4 (18) n (%)
same,AE by preferred term: Rash erythematous,QD dosing n = 22,2 (9) n (%)
same,AE by preferred term: Rash maculo-papular,QD dosing n = 22,5 (23) n (%)
same,AE by preferred term: Rash pustular,QD dosing n = 22,2 (9) n (%)
same,AE by preferred term: Stomatitis,QD dosing n = 22,14 (64) n (%)
same,AE by preferred term: Urticaria,QD dosing n = 22,3 (14) n (%)
same,AE by preferred term: Vomiting,QD dosing n = 22,5 (23) n (%)
same,AE by preferred term: Weight decreased,QD dosing n = 22,7 (32) n (%)
same,AE by preferred term: White blood cell count decreased,QD dosing n = 22,4 (18) n (%)
same,Grade ≥ 3 AE: Acute myocardial infarction,QD dosing n = 22,1 (5) n (%)
same,Grade ≥ 3 AE: Aspartate aminotransferase increased,QD dosing n = 22,1 (5) n (%)
same,Grade ≥ 3 AE: Blood creatine phosphokinase increased,QD dosing n = 22,1 (5) n (%)
same,Grade ≥ 3 AE: Decreased appetite,QD dosing n = 22,1 (5) n (%)
same,Grade ≥ 3 AE: Diarrhea,QD dosing n = 22,1 (5) n (%)
same,Grade ≥ 3 AE: Gamma-glutamyltransferase increased,QD dosing n = 22,1 (5) n (%)
same,Grade ≥ 3 AE: Gastrointestinal inflammation,QD dosing n = 22,1 (5) n (%)
same,Grade ≥ 3 AE: Genital herpes,QD dosing n = 22,1 (5) n (%)
same,Grade ≥ 3 AE: Gingivitis,QD dosing n = 22,1 (5) n (%)
same,Grade ≥ 3 AE: Jaundice cholestatic,QD dosing n = 22,1 (5) n (%)
same,Grade ≥ 3 AE: Lymphocyte count decreased,QD dosing n = 22,2 (9) n (%)
same,Grade ≥ 3 AE: Nausea,QD dosing n = 22,2 (9) n (%)
same,Grade ≥ 3 AE: Neutrophil count decreased,QD dosing n = 22,1 (5) n (%)
same,Grade ≥ 3 AE: Platelet count decreased,QD dosing n = 22,1 (5) n (%)
same,Grade ≥ 3 AE: Post herpetic neuralgia,QD dosing n = 22,1 (5) n (%)
same,Grade ≥ 3 AE: Pruritus,QD dosing n = 22,1 (5) n (%)
same,Grade ≥ 3 AE: Rash maculo-papular,QD dosing n = 22,2 (9) n (%)
same,Grade ≥ 3 AE: Rash pustular,QD dosing n = 22,1 (5) n (%)
same,Grade ≥ 3 AE: Renal impairment,QD dosing n = 22,1 (5) n (%)
same,Grade ≥ 3 AE: Sepsis,QD dosing n = 22,1 (5) n (%)
same,Grade ≥ 3 AE: Stomatitis,QD dosing n = 22,2 (9) n (%)
same,Grade ≥ 3 AE: Urticaria,QD dosing n = 22,1 (5) n (%)
same,Grade ≥ 3 AE: White blood cell count decreased,QD dosing n = 22,1 (5) n (%)
same,Patients with ≥ 1 grade 3 or higher AE,QD dosing n = 22,14 (64) n (%)
same,AEs resulting in discontinuation,QD total (n = 22),3 (14) n (%)
same,AEs resulting in dose interruption,QD total (n = 22),15 (68) n (%)
same,AEs resulting in dose reduction,QD total (n = 22),4 (18) n (%)
same,Any AE,QD total (n = 22),22 (100) n (%)
same,Any grade ≥ 3 AE,QD total (n = 22),14 (64) n (%)
same,On-study deaths,QD total (n = 22),0 n (%)
same,SAEs,QD total (n = 22),6 (27) n (%)
same,Treatment-related AE,QD total (n = 22),22 (100) n (%)
same,Treatment-related SAEs,QD total (n = 22),2 (9) n (%)
same,Treatment-related grade ≥ 3 AE,QD total (n = 22),10 (45) n (%)
same,AE alanine aminotransferase increased,QW arm,50%
same,AE aspartate aminotransferase increased,QW arm,50%
same,AE blood alkaline phosphatase increased,QW arm,67%
same,AE decreased appetite,QW arm,50%
same,AE hyperglycemia,QW arm,67%
same,AE nausea,QW arm,100%
same,AE stomatitis,QW arm,33%
same,AE weight decreased,QW arm,50%
